Measurements published in ChEMBL document CHEMBL3108699, “Small azobenzene derivatives active against bacteria and fungi” (2013).
Converted amounts (≈) assume the structure as drawn. The source made the active and inactive calls. The rule behind the calls is not given here.

Key:
Listeria monocytogenes = assay: Antimicrobial activity against Listeria monocytogenes after 24 hrs by microbroth dilution method; type: functional; details: read-out: MIC100
Procedure, shortened: (§1)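 Two-fold serial dilutions, six replicates each, inoculated with about 5 × 10^5 CFU/mL in cation-adjusted Mueller-Hinton broth 2. Incubated at 37 °C, 160 rpm, 24 h. OD600 taken at 0 and 24 h; T0 subtracted; % inhibition calculated relative to the bacteria-plus-broth control. MIC is the lowest concentration giving 100% inhibition.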

Candida albicans [1] = assay: Antibiofilm activity against Candida albicans SC5314 at 8 to 60 ug/ml after 24 hrs by crystal violet staining method relative to control; type: functional, organism-based
Pseudomonas aeruginosa = assay: Antimicrobial activity against Pseudomonas aeruginosa ATCC 27853 after 24 hrs by microbroth dilution method; type: functional; details: ATCC 27853, 24 h, read-out: MIC100; procedure, shortened: as §1
Staphylococcus aureus [2] = assay: Antimicrobial activity against Staphylococcus aureus A170 after 24 hrs by microbroth dilution method; type: functional; details: A170, 24 h, read-out: MIC100; procedure, shortened: as §1
Staphylococcus aureus [3] = assay: Antibiofilm activity against Staphylococcus aureus A170 at 25 ug/ml after 24 hrs by crystal violet staining method relative to control; type: functional, organism-based
Candida albicans [4] = assay: Antimicrobial activity against Candida albicans SC5314 after 24 hrs by microbroth dilution method; type: functional; details: SC5314, 24 h, read-out: MIC100
Procedure, shortened: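 CLSI broth microdilution in RPMI 1640 (L-glutamine, no glucose or NaHCO3) buffered to pH 7.0 with 0.165 M MOPS. Two-fold serial dilutions inoculated with 2.5 × 10^3 yeast/mL and incubated at 35 °C for 24 h, using three plates. MIC read visually as the lowest concentration giving optically clear wells versus the drug-free control.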

Salmonella typhimurium = assay: Antimicrobial activity against Salmonella typhimurium after 24 hrs by microbroth dilution method; type: functional, Salmonella enterica subsp. enterica serovar Typhimurium; details: Salmonella enterica, read-out: MIC100; procedure, shortened: as §1
Staphylococcus aureus [5] = assay: Induction of degradation of Staphylococcus aureus A170 biofilm at 30 ug/ml after 24 hrs by crystal violet staining method relative to control; type: functional; details: in the assay text read “after 8 hrs” for “after 24 hrs”
Candida albicans [6] = assay: Induction of degradation of Candida albicans SC5314 biofilm at 20 ug/ml after 24 hrs by XTT assay relative to vehicle-treated control; type: functional, organism-based; details: in the assay text read “after 8 hrs” for “after 24 hrs”
Staphylococcus aureus [7] = assay: Induction of degradation of Staphylococcus aureus A170 biofilm at 50 ug/ml assessed as concentration required for complete degradation after 24 hrs by crystal violet staining method relative to control; type: functional; details: in the assay text read “after 8 hrs” for “after 24 hrs”
Candida albicans [8] = assay: Antimicrobial activity against Candida albicans SC5314 assessed as inhibition of hyphae formation after 24 hrs by inverted microscopy; type: functional, organism-based
Procedure, shortened: (§2)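 Stationary yeast cells at 6 × 10^6 cells/mL in pre-warmed hypha-inducing RPMI 1640 (2.5% fetal calf serum, 20 mM HEPES, 2 mM L-glutamine, 16 mM NaHCO3, pH 7.0). Compound at 1–50 […]. After 24 h at 37 °C, wells examined by inverted microscope for morphology and hyphae formation.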

Candida albicans [9] = assay: Antimicrobial activity against Candida albicans SC5314 assessed as inhibition of germination at 10 ug/ml after 24 hrs by inverted microscopy; type: functional, organism-based; procedure, shortened: as §2
Staphylococcus aureus [10] = assay: Antibiofilm activity against Staphylococcus aureus A170 at 30 ug/ml after 24 hrs by crystal violet staining method relative to control; type: functional, organism-based

SMILES | MIC (Listeria monocytogenes) [µg/mL] | Activity (Candida albicans [1]) | MIC (Pseudomonas aeruginosa) [µg/mL] | MIC (Staphylococcus aureus [2]) [µg/mL] | Activity (Staphylococcus aureus [3]) | MIC (Candida albicans [4]) [µg/mL] | MIC (Salmonella typhimurium) [µg/mL] | Activity (Staphylococcus aureus [5]) [%] | Activity (Candida albicans [6]) | Activity (Staphylococcus aureus [7]) [µg/mL] | inhibition (Candida albicans [8]) | inhibition (Candida albicans [9]) | Activity (Staphylococcus aureus [10])
CCCc1cc(/N=N/c2ccc(O)cc2)ccc1O | 25 (≈ 97.5 µM) | Active | > 60 | 20 (≈ 78 µM) | Active | 20 (≈ 78 µM) | > 60 | >60 | Active | 50 | Dose-dependent effect | Active | –
C=CCc1cc(/N=N/c2ccc(O)cc2)cc(C)c1O | > 60 | Active | > 60 | 25 (≈ 93.2 µM) | Active | 15 (≈ 55.9 µM) | > 60 | >60 | Active | 50 | – | – | –
CCc1cc(/N=N/c2ccc(O)cc2)ccc1O | 50 (≈ 206 µM) | Active | > 60 | 30 (≈ 124 µM) | Active | 30 (≈ 124 µM) | > 60 | >60 | Active | 50 | – | – | –
Cc1cc(/N=N/c2ccc(O)cc2)cc(C)c1O | 25 (≈ 103 µM) | Active | > 60 | 20 (≈ 82.5 µM) | – | 17 (≈ 70.2 µM) | > 60 | 40 | Active | 50 | – | – | Active
Oc1ccc(/C=C/c2cc(O)cc(O)c2)cc1 [RESVERATROL] | – | – | > 400 | 100 (≈ 438 µM) | – | > 128 | > 400 | – | – | – | – | – | –
C=CCc1cc(/N=N/c2ccc(O)cc2)ccc1O | 25 (≈ 98.3 µM) | Active | > 60 | 20 (≈ 78.7 µM) | Active | 20 (≈ 78.7 µM) | > 60 | >60 | Active | 50 | – | – | –
